Screening data (PubChem BioAssay)
CHOP inhibitor: CHOP inhibition in unfolded protein response; 220,000 tested, 3.8% active; inhibition, % at 10 µM; CHO-K1 CHOP-promoter luciferase, tunicamycin-induced, 15-18 h; AID 2732;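 active = compounds that reduced the stress-induced luciferase reporter signal by more than about 70% of percent inhibition, limit read from the data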;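 also: 0% = tunicamycin plus vehicle and 100% = wells without tunicamycin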
CSC inhib: cancer stem cell inhibition; cancer stem cell-like cells viability, luminescence; inhibition, % at 7.5 µM; 300,000 tested, 1.1% active; in the data active = inhibition above about 75%; inconclusive = no clear call, values can overlap the other calls; tested in HMLE shEcad cells
T cruzi inh: blocks replication of Trypanosoma cruzi; 300,000 tested, 1.4% active; AID 1885; inhibition, % (test concentration not listed); T. cruzi beta-gal in NIH3T3, luminescence, 90 h;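 active = mean inhibition across valid replicates above about 55%, limit read from the data; inconclusive = mean below that limit but half or more replicates reach it; inactive = mean below it, under half of replicates reach it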;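 also: signal also drops with host cell toxicity which is not excluded here; 0% = plate median of DMSO wells and 100% = zero luminescence signal; higher percent means less beta-gal luminescence so fewer parasites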
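System: mouse NIH/3T3 fibroblasts infected with β-gal-expressing T. cruzi Tulahuen C4 / Input: NIH/3T3 cells, 5,000 per well / Buffer or medium: Low-serum DMEM with 2% FBS / Probe or stimulus: 5000 reporter trypomastigotes per well / Schedule: ≥90 h infection period, 3 h prior cell attachment / Measured by: GalScreen luminescence, 60 min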
Beta apoptosis: beta cell apoptosis inhibition. INS-1E cytokine-induced death, ATP luminescence, 48 h; percent of positive-control rescue, neutral wells zero. protection from apoptosis, % (no concentration beside the values). 300,000 tested, 0.8% active;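 active = Every replicate reaches about 75%, or at least half do and their mean reaches it too, limit read from the data; inconclusive = At least half of replicates reach the limit but their mean does not; inactive = Under half of replicates reach the limit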;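 also: 0% = cytokine-treated negative control wells and 100% = positive control rescue; higher means more ATP so stronger rescue from cytokine killing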
GRIN3A LBD mod: NR3A (human) ligand-binding domain modulation; 340,000 tested, 2.5% active; NR3A LBD differential scanning fluorimetry, Tm shift; 0% = protein alone, 100% = glycine-bound protein; Tm shift relative to glycine control, % at 25 µM;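 active = melting temperature shift of at least 10% of the positive control shift, at one fixed dose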
PREPL inh: inhibits the human prolyl oligopeptidase-like enzyme; AID 2751; Q4J6C6; 320,000 tested, 0.68% active; inhibition, % at 5.96 µM; recombinant PREPL, fluorescence polarization activity-based probe;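 also: 0% = enzyme with DMSO and 100% = wells lacking enzyme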
PREPL inh cf: confirmation of human PREPL enzyme inhibitors | shares compounds with PREPL inh | recombinant PREPL, fluorescence polarization activity probe | inhibition, % at 5.96 µM | 2,000 tested, 67% active | AID 2803;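 also: 0% = protein with DMSO and 100% = wells lacking protein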
Numbers without * were called inactive; ? = inconclusive; nt = not tested or not shown. Sampled rows, rich in hits. Any-hit rate of the full collection: about 6.7%. Rule as the data show it, unless noted: active = inhibition above about 43%; inactive = the rest.

SMILES	CHOP inhibitor	CSC inhib	T cruzi inh	Beta apoptosis	GRIN3A LBD mod	PREPL inh	PREPL inh cf
Cc1ccn2c(Nc3ccccc3C)c(-c3ccccn3)nc2c1	88.2*	57.8	49.6	94.1*	-4.6	51.9*	40.6
CCOc1cc(S(=O)(=O)NC2CCCC2)ccc1Cl	42.2	nt	nt	-0.2	-1.7	2.0	nt
COc1ccc(CCNC(=O)c2cc3c(=O)n4ccccc4nc3n(CCCN3CCOCC3)c2=N)cc1	nt	-0.8	28.9	14.7	-0.1	58.4*	51.9*
Cc1ccc(OCC(=O)Nc2ccc(N3CCN(C(=O)c4ccco4)CC3)cc2)cc1	28.6	16.7	3.9	6.5	-3.8	51.6*	43.5*
CCc1ccc(Nc2n[n+](-c3ccccc3)c(-c3ccc(N(CC)CC)cc3)s2)cc1	nt	34.2	57.8*	108.3*	-4.3	63.9*	67.7*
Cc1[nH]c(=S)[nH]c(=O)c1CCCO	11.3	-13.7	-20.1	-3.3	-1.4	-0.4	nt
CCc1ccccc1NC(=O)C1CCN(S(=O)(=O)c2ccc3c(c2)N(C(C)=O)CCO3)CC1	nt	-17.6	-2.7	5.6	4.6	0.8	nt
CCOC(=O)c1c(C)n(CC(O)c2ccccc2)c2ccc(O)cc12 (centres undefined)	0.1	-6.3	7.7	1.9	-21.9	171.2*	6.0
COc1ccccc1NS(=O)(=O)c1cc(NC(=O)c2[nH]c(C)c(C(C)=O)c2C)ccc1N1CCOCC1	-12.2	-22.6	21.8	46.8	1.1	10.0	nt
CC(C)(C)c1cc(C(=O)N/N=C/c2ccc(-c3ccccc3[N+](=O)[O-])o2)n[nH]1	nt	-11.9	1.9	-9.7	-6.7	49.8*	18.7
CCNC(=O)/C(C#N)=C/c1c(N2CCN(c3ccc(OC)cc3)CC2)nc2c(C)cccn2c1=O	nt	-10.4	8.1	1.0	4.4	54.5*	49.3*
C=CC[C@@H](CC(=O)NCCO)C(=O)N[C@@H](COC(=O)[C@@H](CC=C)CC(=O)OC(C)(C)C)Cc1c[nH]c2ccccc12	nt	nt	nt	-2.8	-0.8	14.0	nt
O=C1C(NS(=O)(=O)c2ccccc2)=C(N2CCN(c3ccc(F)cc3)CC2)C(=O)c2ccccc21	-5.9	13.3	8.3	3.5	-7.4	58.8*	61.0*
COC(=O)C1=C(CS(=O)(=O)c2ccc(OC)c(OC)c2)NC(=O)NC1c1ccc(O)c(OC)c1 (centres undefined)	nt	-15.1	-6.4	0.7	-2.4	18.8	nt
O=C(Oc1c(CN2CCOCC2)cc(Cl)c2cccnc12)c1ccccc1Cl	-4.6	20.1	50.9	21.8	1.2	12.9	nt
CC1CCC2(CC1)NC(=O)N(CC(=O)N1CCN(c3ccccc3)CC1)C2=O (centres undefined)	nt	-19.9	nt	-7.1	1.5	3.1	nt
Cc1cc(NC(=O)CSc2nc(-c3ccccc3)nc3c2c(=O)n(C)c(=O)n3C)no1	-9.6	-2.2	-0.4	1.0	-2.5	15.3	nt
COc1ccc(COC(=O)Nc2cc3c(C(F)(F)F)nn(C)c3s2)cc1	38.6	-13.4	13.7	nt	-0.7	45.2*	36.1
Cn1c(=O)[nH]c(=O)c2c1nc(CN1CCN(c3cccc(Cl)c3)CC1)n2CCN1CCOCC1	-8.3	-9.9	-2.0	-1.0	0.3	46.3*	42.0
COc1ccc(Cc2nc3ccc(C(=O)N(C)C(C)c4ccon4)cc3o2)cc1 (centres undefined)	nt	6.2	-2.9	1.4	-0.9	15.9	nt
CC[C@@H](C)[C@H]1O[C@]2(CC[C@@H]1C)C[C@@H]1C[C@@H](C/C=C(\C)[C@@H](O[C@H]3C[C@H](OC)[C@@H](O[C@H]4C[C@H](OC)[C@@H](O)[C@H](C)O4)[C@H](C)O3)[C@@H](C)/C=C/C=C3\CO[C@@H]4[C@H](O)C(C)=C[C@@H](C(=O)O1)[C@]34O)O2	3.5	nt	nt	nt	nt	nt	nt
Cn1c(/C(C#N)=C(\O)c2ccccc2Cl)nc2ccccc21	nt	11.5	-28.9	nt	-6.2	-6.9	nt
c1ccc(C(c2nnnn2Cc2ccco2)N2CCN(c3nc4ccccc4s3)CC2)cc1 (centres undefined)	23.6	-1.7	17.3	9.7	-12.8	43.8*	40.5
Cc1c(CN(C)C)c2c(n1Cc1ccccc1)C(=O)c1ccc(Br)cc1-2	68.7	12.9	21.4	11.0	-0.2	53.6*	50.4*
COc1ccccc1Nc1ccc(N)cc1	-14.1	14.2	?	12.7	-4.5	83.6*	42.6
COC(=O)c1ccc2nc(-c3ccc(S(C)(=O)=O)cc3)cn2c1	-30.9	0.9	-5.0	1.7	-0.8	-16.7	nt
Cc1ccc(C(=O)NN=Cc2ccc3c(c2)OCO3)cc1	nt	nt	nt	nt	-22.9	nt	nt
Cc1cc(=O)oc(C)c1C(=O)Nc1cccc(F)c1	15.4	11.5	-5.2	-1.6	3.0	15.6	nt
CCCc1nc2ccccc2c(=O)n1NC(=O)c1c(O)c2cccc3c2n(c1=O)CCC3	59.5	-10.6	3.6	-3.9	2.4	8.3	nt
CC(=O)c1ccc(NC(=O)CSc2nc3[nH]ncc3c(=O)[nH]2)cc1	nt	-3.5	-1.1	-3.4	1.2	5.3	nt
